ChEMBL document CHEMBL4680340, “Discovery and structure activity relationship of glyoxamide derivatives as anti-hepatitis B virus agents” (Bioorg Med Chem, 2021)

Assays:
[1] = Cytotoxicity against human PBMC cells assessed as reduction in cell viability by MTT assay; assay type: cell-based
[2] = Cytotoxicity against African green monkey Vero cells assessed as reduction in cell viability by MTT assay; assay type: cell-based; conditions: chlorocebus sabaeus
[3] = Cytotoxicity against human HepG2 cells assessed as reduction in cell viability by MTT assay; assay type: cell-based
[4] = Cytotoxicity against human CEM cells assessed as reduction in cell viability by MTT assay; assay type: cell-based; conditions: CEM (CCRF-CEM) cells
[5] = test system: Hepatitis B virus; assay: Antiviral activity against Hepatitis B virus infected in human HePAD38 cells assessed as reduction in viral DNA replication incubated for 7 days by RT-PCR analysis; assay type: functional, organism-based; conditions: HePAD38, 168 h; for EC90: time 7 day
Summary of the method: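 HepAD38 cells seeded and held 2 days at 37 °C, 5% CO2, then washed with PBS; compounds added in duplicate at various concentrations in tetracycline-free medium (from 40 mM stocks). Day 7: total DNA extracted, HBV DNA quantified by real-time PCR; ΔCT against untreated tetracycline-free control; EC50 and EC90 computed.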

[6] = Therapeutic index, ratio of CC50 for human HepG2 cells to IC50 for Hepatitis B virus infected in human HePAD38 cells; assay type: toxicity, cell-based; conditions: read-out: Ratio CC50/IC50

**Q.** With `C#CCNC(=O)C(=O)c1cc(C(=O)Nc2ccc(F)c(F)c2)n(C)c1` as the compound, how does the CC50 [1] read?
**A.** 57.9 µM

**Q.** And the CC50 [2]?
**A.** 89 µM

**Q.** What about the CC50 [3] of the same compound?
**A.** > 100 µM

**Q.** And the CC50 [4]?
**A.** 70.3 µM

**Q.** What about the EC50 [5] of the same compound?
**A.** 5.6 µM

**Q.** What about the EC90 [5] of the same compound?
**A.** > 10 µM

**Q.** What does the source list for `Cc1c(C(=O)C(=O)Nc2nccs2)c(C)n(C)c1C(=O)Nc1ccc(F)c(F)c1`?
**A.** CC50 [1]: > 100 µM; CC50 [2]: > 100 µM; CC50 [3]: 83.9 µM; CC50 [4]: 26.8 µM; EC50 [5]: 0.006 µM; EC90 [5]: 0.03 µM

**Q.** Which results are given for `Cn1cc(C(=O)C(=O)NCC#N)cc1C(=O)Nc1ccc(F)c(F)c1`?
**A.** CC50 [1]: > 100 µM; CC50 [2]: 91.4 µM; CC50 [3]: > 100 µM; CC50 [4]: > 100 µM; EC50 [5]: 5.16 µM; EC90 [5]: 10 µM

**Q.** For `Cc1c(C(=O)C(=O)NCc2nccn2C)c(C)n(C)c1C(=O)Nc1ccc(F)c(F)c1`, which CC50 [1] is on record?
**A.** > 100 µM

**Q.** And the CC50 [2]?
**A.** 50.6 µM

**Q.** And the CC50 [3]?
**A.** 34.7 µM

**Q.** And the CC50 [4]?
**A.** 46.9 µM

**Q.** What about the EC50 [5] of the same compound?
**A.** 0.01 µM

**Q.** What about the EC90 [5] of the same compound?
**A.** 0.17 µM

**Q.** Which CC50 [1] does the source give for `C=CCNC(=O)C(=O)c1cc(C(=O)Nc2ccc(F)c(F)c2)n(C)c1` here?
**A.** > 100 µM

**Q.** What about the CC50 [2] of the same compound?
**A.** 68.1 µM

**Q.** And the CC50 [3]?
**A.** > 100 µM

**Q.** What about the CC50 [4] of the same compound?
**A.** > 100 µM

**Q.** What about the EC50 [5] of the same compound?
**A.** 0.09 µM

**Q.** And the EC90 [5]?
**A.** 3.05 µM

**Q.** What does the source list for `Cn1cc(C(=O)C(=O)NCc2ccccc2)cc1C(=O)Nc1ccc(F)c(F)c1`?
**A.** CC50 [1]: > 100 µM; CC50 [2]: 62.4 µM; CC50 [3]: > 100 µM; CC50 [4]: > 100 µM; EC50 [5]: 0.41 µM; EC90 [5]: 7.95 µM

**Q.** Which CC50 [1] does the source give for `Cn1cc(C(=O)C(=O)N2CC(F)(F)C2)cc1C(=O)Nc1ccc(F)c(F)c1` here?
**A.** > 100 µM

**Q.** What about the CC50 [2] of the same compound?
**A.** > 100 µM

**Q.** And the CC50 [3]?
**A.** > 100 µM

**Q.** And the CC50 [4]?
**A.** > 100 µM

**Q.** What about the EC50 [5] of the same compound?
**A.** 3.8 µM

**Q.** And the EC90 [5]?
**A.** 9.67 µM

**Q.** For `CCN(CC)C(=O)C(=O)c1c(C)c(C(=O)Nc2ccc(F)c(F)c2)n(C)c1C`, which CC50 [1] is on record?
**A.** 91.7 µM

**Q.** What about the CC50 [2] of the same compound?
**A.** > 100 µM

**Q.** What about the CC50 [3] of the same compound?
**A.** 89.9 µM

**Q.** What about the CC50 [4] of the same compound?
**A.** 16.8 µM

**Q.** And the EC50 [5]?
**A.** 0.58 µM

**Q.** What about the EC90 [5] of the same compound?
**A.** 5.64 µM

**Q.** For `C#CCNC(=O)C(=O)c1c(C)c(C(=O)Nc2ccc(F)c(F)c2)n(C)c1C`, which CC50 [1] is on record?
**A.** > 100 µM

**Q.** And the CC50 [2]?
**A.** 46.4 µM

**Q.** And the CC50 [3]?
**A.** > 100 µM

**Q.** What about the CC50 [4] of the same compound?
**A.** > 100 µM

**Q.** What about the EC50 [5] of the same compound?
**A.** 0.003 µM

**Q.** And the EC90 [5]?
**A.** 0.014 µM

**Q.** And the selectivity ratio [6]?
**A.** > 33300

**Q.** Which CC50 [1] does the source give for `Cn1cc(C(=O)C(=O)N2CCOCC2)cc1C(=O)Nc1ccc(F)c(F)c1` here?
**A.** > 100 µM

**Q.** And the CC50 [2]?
**A.** 41.9 µM

**Q.** What about the CC50 [3] of the same compound?
**A.** 93.9 µM

**Q.** What about the CC50 [4] of the same compound?
**A.** > 100 µM

**Q.** What about the EC50 [5] of the same compound?
**A.** 1.1 µM

**Q.** And the EC90 [5]?
**A.** 4.62 µM

**Q.** Which results are given for `C=C1[C@H](CO)[C@@H](O)C[C@@H]1n1cnc2c(=O)[nH]c(N)nc21`?
**A.** CC50 [1]: 15.7 µM; CC50 [2]: > 100 µM; CC50 [3]: > 100 µM; CC50 [4]: > 100 µM; EC50 [5]: 0.0006 µM; EC90 [5]: 0.011 µM

**Q.** What does the source list for `Cn1cc(C(=O)C(=O)NOC2CCCC2)cc1C(=O)Nc1ccc(F)c(F)c1`?
**A.** CC50 [1]: ≥ 100 µM; CC50 [2]: 80.1 µM; CC50 [3]: > 100 µM; CC50 [4]: 37.9 µM; EC50 [5]: 0.56 µM; EC90 [5]: 2.95 µM

**Q.** Which CC50 [1] does the source give for `Cn1cc(C(=O)C(=O)Nc2nccs2)cc1C(=O)Nc1ccc(F)c(F)c1` here?
**A.** > 100 µM

**Q.** What about the CC50 [2] of the same compound?
**A.** 31.2 µM

**Q.** And the CC50 [3]?
**A.** > 100 µM

**Q.** And the CC50 [4]?
**A.** > 100 µM

**Q.** What about the EC50 [5] of the same compound?
**A.** 0.47 µM

**Q.** What about the EC90 [5] of the same compound?
**A.** 4.1 µM

**Q.** What does the source list for `Cc1c(C(=O)C(=O)N2CCN(C)CC2)c(C)n(C)c1C(=O)Nc1ccc(F)c(F)c1`?
**A.** CC50 [1]: ≥ 100 µM; CC50 [2]: ≥ 100 µM; CC50 [3]: 95.4 µM; CC50 [4]: 24.7 µM; EC50 [5]: 0.005 µM; EC90 [5]: 0.1 µM

**Q.** For `Nc1ccn([C@@H]2CS[C@H](CO)O2)c(=O)n1` [LAMIVUDINE], which CC50 [1] is on record?
**A.** > 100 µM

**Q.** And the CC50 [2]?
**A.** > 100 µM

**Q.** And the CC50 [3]?
**A.** > 100 µM

**Q.** And the CC50 [4]?
**A.** > 100 µM

**Q.** And the EC50 [5]?
**A.** 0.41 µM

**Q.** What about the EC90 [5] of the same compound?
**A.** 1.65 µM

**Q.** For `Cc1c(C(=O)C(=O)NCc2ccccn2)c(C)n(C)c1C(=O)Nc1ccc(F)c(F)c1`, which CC50 [1] is on record?
**A.** > 100 µM

**Q.** What about the CC50 [2] of the same compound?
**A.** 9.6 µM

**Q.** And the CC50 [3]?
**A.** 7.2 µM

**Q.** What about the CC50 [4] of the same compound?
**A.** 38.4 µM

**Q.** And the EC50 [5]?
**A.** 0.16 µM

**Q.** And the EC90 [5]?
**A.** 2.02 µM

**Q.** Which CC50 [1] does the source give for `Cc1c(C(=O)C(=O)Nc2nc3ccccc3[nH]2)c(C)n(C)c1C(=O)Nc1ccc(F)c(F)c1` here?
**A.** 90 µM

**Q.** What about the CC50 [2] of the same compound?
**A.** 46.9 µM

**Q.** What about the CC50 [3] of the same compound?
**A.** 74.9 µM

**Q.** And the CC50 [4]?
**A.** 35.8 µM

**Q.** And the EC50 [5]?
**A.** 0.21 µM

**Q.** What about the EC90 [5] of the same compound?
**A.** 3.44 µM

**Q.** Which results are given for `CCOC(=O)C1=C(CN2CCOCC2)NC(c2nccs2)=NC1c1ccc(F)cc1Br` (centres undefined)?
**A.** EC50 [5]: 0.08 µM; EC90 [5]: 0.28 µM

**Q.** Which EC50 [5] does the source give for `O=C(Nc1ccc(F)c(F)c1)c1cc(S(=O)(=O)N2CC(F)(F)C2)ccc1F` here?
**A.** 1.2 µM

**Q.** What about the EC90 [5] of the same compound?
**A.** 6.3 µM

**Q.** With `Cn1cc(C(=O)C(=O)Nc2ccccc2)cc1C(=O)Nc1ccc(F)c(F)c1` as the compound, how does the CC50 [1] read?
**A.** > 100 µM

**Q.** And the CC50 [2]?
**A.** 13.4 µM

**Q.** What about the CC50 [3] of the same compound?
**A.** > 100 µM

**Q.** What about the CC50 [4] of the same compound?
**A.** > 100 µM

**Q.** What about the EC50 [5] of the same compound?
**A.** 0.08 µM

**Q.** And the EC90 [5]?
**A.** 1.8 µM

**Q.** For `Cc1c(C(=O)C(=O)Nc2ccccn2)c(C)n(C)c1C(=O)Nc1ccc(F)c(F)c1`, which CC50 [1] is on record?
**A.** > 100 µM

**Q.** What about the CC50 [2] of the same compound?
**A.** > 100 µM

**Q.** What about the CC50 [3] of the same compound?
**A.** 83.7 µM

**Q.** And the CC50 [4]?
**A.** 14.6 µM

**Q.** What about the EC50 [5] of the same compound?
**A.** 0.004 µM

**Q.** And the EC90 [5]?
**A.** 0.06 µM
